Test system: not listed separately
Assay: Angiostatic activity in human ECRF24 cells assessed as inhibition of cell migration at 50 uM after 7 hrs by laser scanner cytometry based wound closure assay
Format: functional
Conditions: ECRF24, 7 h
Summary of the method: (§1)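 ECRF24 endothelial monolayers wounded, then incubated 7 h with compound across a concentration range; wound closure quantified to give migration inhibition. Error bars are standard error of the mean; significance set at p < 0.05 and p < 0.01.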

Point of comparison: `Cc1nc(Nc2ncc(C(=O)Nc3c(C)cccc3Cl)s2)cc(N2CCN(CCO)CC2)n1.O` [DASATINIB], inhibition at 50 µM 65%. Against it:
- Cc1nc(Nc2ncc(C(=O)Nc3c(C)cccc3Cl)s2)cc(N2CCN(CCOC(=O)CCCC(=O)OCCC(F)(F)C(F)(F)C(F)(F)C(F)(F)C(F)(F)C(F)(F)C(F)(F)C(F)(F)F)CC2)n1 — lower, 15%

Test system: HEK293
Assay: Cytotoxicity against human HEK293 cells after 72 hrs by MTT assay
Format: cell-based
Conditions: HEK293, 72 h
Summary of the method: (§2)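 Proliferation inhibition measured in human A2780 ovarian carcinoma, ECRF24 immortalized endothelial and HEK-293 embryonic kidney cells; IC50 values in μM reported as means ± SD.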

Point of comparison: `CCCCCCCCOC(=O)CCC(=O)OCCN1CCN(c2cc(Nc3ncc(C(=O)Nc4c(C)cccc4Cl)s3)nc(C)n2)CC1`, IC50 52 µM. Against it:
- Cc1nc(Nc2ncc(C(=O)Nc3c(C)cccc3Cl)s2)cc(N2CCN(CCOC(=O)CCCC(=O)OCCC(F)(F)C(F)(F)C(F)(F)C(F)(F)C(F)(F)C(F)(F)F)CC2)n1 — higher, > 500 µM
- CCCCCCCCCCCCCCCCCCOC(=O)CCCC(=O)OCCN1CCN(c2cc(Nc3ncc(C(=O)Nc4c(C)cccc4Cl)s3)nc(C)n2)CC1 — higher, > 500 µM
- Cc1nc(Nc2ncc(C(=O)Nc3c(C)cccc3Cl)s2)cc(N2CCN(CCOC(=O)CCCC(=O)OCCC(F)(F)C(F)(F)C(F)(F)C(F)(F)C(F)(F)C(F)(F)C(F)(F)C(F)(F)C(F)(F)C(F)(F)F)CC2)n1 — higher, > 500 µM
- CCCCCCCCCCOC(=O)CCC(=O)OCCN1CCN(c2cc(Nc3ncc(C(=O)Nc4c(C)cccc4Cl)s3)nc(C)n2)CC1 — within 1.5-fold, 46 µM
- Cc1nc(Nc2ncc(C(=O)Nc3c(C)cccc3Cl)s2)cc(N2CCN(CCOC(=O)CCC(=O)OCCC(F)(F)C(F)(F)C(F)(F)C(F)(F)C(F)(F)C(F)(F)C(F)(F)C(F)(F)F)CC2)n1 — higher, > 500 µM
- CCCCCCCCCCOC(=O)CCCC(=O)OCCN1CCN(c2cc(Nc3ncc(C(=O)Nc4c(C)cccc4Cl)s3)nc(C)n2)CC1 — 1.8-fold lower, 29 µM
- Cc1nc(Nc2ncc(C(=O)Nc3c(C)cccc3Cl)s2)cc(N2CCN(CCOC(=O)CCC(=O)OCCC(F)(F)C(F)(F)C(F)(F)C(F)(F)C(F)(F)C(F)(F)F)CC2)n1 — within 1.5-fold, 58 µM
- CCCCCCCCOC(=O)CCCC(=O)OCCN1CCN(c2cc(Nc3ncc(C(=O)Nc4c(C)cccc4Cl)s3)nc(C)n2)CC1 — 2.9-fold lower, 18 µM
- Cc1nc(Nc2ncc(C(=O)Nc3c(C)cccc3Cl)s2)cc(N2CCN(CCO)CC2)n1.O [DASATINIB] — 3.6-fold lower, 14.3 µM
- Cc1nc(Nc2ncc(C(=O)Nc3c(C)cccc3Cl)s2)cc(N2CCN(CCOC(=O)CCC(=O)OCCC(F)(F)C(F)(F)C(F)(F)C(F)(F)C(F)(F)C(F)(F)C(F)(F)C(F)(F)C(F)(F)C(F)(F)F)CC2)n1 — higher, > 500 µM
- CCCCCCCCCCCCOC(=O)CCC(=O)OCCN1CCN(c2cc(Nc3ncc(C(=O)Nc4c(C)cccc4Cl)s3)nc(C)n2)CC1 — higher, > 500 µM
- CCCCCCCCCCCCOC(=O)CCCC(=O)OCCN1CCN(c2cc(Nc3ncc(C(=O)Nc4c(C)cccc4Cl)s3)nc(C)n2)CC1 — higher, > 500 µM
- CCCCCCCCCCCCCCCCCCOC(=O)CCC(=O)OCCN1CCN(c2cc(Nc3ncc(C(=O)Nc4c(C)cccc4Cl)s3)nc(C)n2)CC1 — higher, > 500 µM
- Cc1nc(Nc2ncc(C(=O)Nc3c(C)cccc3Cl)s2)cc(N2CCN(CCOC(=O)CCCC(=O)OCCC(F)(F)C(F)(F)C(F)(F)C(F)(F)C(F)(F)C(F)(F)C(F)(F)C(F)(F)F)CC2)n1 — higher, > 500 µM

Test system: not listed separately
Assay: Cytotoxicity against human ECRF24 cells after 72 hrs by MTT assay
Format: functional, cell-based
Conditions: ECRF24, 72 h
Summary of the method: as §2

Point of comparison: `Cc1nc(Nc2ncc(C(=O)Nc3c(C)cccc3Cl)s2)cc(N2CCN(CCOC(=O)CCCC(=O)OCCC(F)(F)C(F)(F)C(F)(F)C(F)(F)C(F)(F)C(F)(F)C(F)(F)C(F)(F)C(F)(F)C(F)(F)F)CC2)n1`, IC50 102 µM. Against it:
- Cc1nc(Nc2ncc(C(=O)Nc3c(C)cccc3Cl)s2)cc(N2CCN(CCOC(=O)CCCC(=O)OCCC(F)(F)C(F)(F)C(F)(F)C(F)(F)C(F)(F)C(F)(F)F)CC2)n1 — higher, > 500 µM
- CCCCCCCCCCCCCCCCCCOC(=O)CCCC(=O)OCCN1CCN(c2cc(Nc3ncc(C(=O)Nc4c(C)cccc4Cl)s3)nc(C)n2)CC1 — within 1.5-fold, 101 µM
- CCCCCCCCCCOC(=O)CCC(=O)OCCN1CCN(c2cc(Nc3ncc(C(=O)Nc4c(C)cccc4Cl)s3)nc(C)n2)CC1 — 3.4-fold lower, 30 µM
- Cc1nc(Nc2ncc(C(=O)Nc3c(C)cccc3Cl)s2)cc(N2CCN(CCOC(=O)CCC(=O)OCCC(F)(F)C(F)(F)C(F)(F)C(F)(F)C(F)(F)C(F)(F)C(F)(F)C(F)(F)F)CC2)n1 — within 1.5-fold, 96 µM
- CCCCCCCCCCOC(=O)CCCC(=O)OCCN1CCN(c2cc(Nc3ncc(C(=O)Nc4c(C)cccc4Cl)s3)nc(C)n2)CC1 — 3-fold lower, 34 µM
- Cc1nc(Nc2ncc(C(=O)Nc3c(C)cccc3Cl)s2)cc(N2CCN(CCOC(=O)CCC(=O)OCCC(F)(F)C(F)(F)C(F)(F)C(F)(F)C(F)(F)C(F)(F)F)CC2)n1 — within 1.5-fold, 122 µM
- CCCCCCCCOC(=O)CCCC(=O)OCCN1CCN(c2cc(Nc3ncc(C(=O)Nc4c(C)cccc4Cl)s3)nc(C)n2)CC1 — 5.7-fold lower, 18 µM
- CCCCCCCCOC(=O)CCC(=O)OCCN1CCN(c2cc(Nc3ncc(C(=O)Nc4c(C)cccc4Cl)s3)nc(C)n2)CC1 — 13-fold lower, 7.8 µM
- Cc1nc(Nc2ncc(C(=O)Nc3c(C)cccc3Cl)s2)cc(N2CCN(CCO)CC2)n1.O [DASATINIB] — 18-fold lower, 5.7 µM
- Cc1nc(Nc2ncc(C(=O)Nc3c(C)cccc3Cl)s2)cc(N2CCN(CCOC(=O)CCC(=O)OCCC(F)(F)C(F)(F)C(F)(F)C(F)(F)C(F)(F)C(F)(F)C(F)(F)C(F)(F)C(F)(F)C(F)(F)F)CC2)n1 — 4.2-fold lower, 24 µM
- CCCCCCCCCCCCOC(=O)CCC(=O)OCCN1CCN(c2cc(Nc3ncc(C(=O)Nc4c(C)cccc4Cl)s3)nc(C)n2)CC1 — 3.8-fold lower, 27 µM
- CCCCCCCCCCCCOC(=O)CCCC(=O)OCCN1CCN(c2cc(Nc3ncc(C(=O)Nc4c(C)cccc4Cl)s3)nc(C)n2)CC1 — within 1.5-fold, 135 µM
- CCCCCCCCCCCCCCCCCCOC(=O)CCC(=O)OCCN1CCN(c2cc(Nc3ncc(C(=O)Nc4c(C)cccc4Cl)s3)nc(C)n2)CC1 — within 1.5-fold, 105 µM
- Cc1nc(Nc2ncc(C(=O)Nc3c(C)cccc3Cl)s2)cc(N2CCN(CCOC(=O)CCCC(=O)OCCC(F)(F)C(F)(F)C(F)(F)C(F)(F)C(F)(F)C(F)(F)C(F)(F)C(F)(F)F)CC2)n1 — 1.8-fold lower, 57 µM

Test system: ECRF24
Assay: Angiostatic activity in human ECRF24 cells assessed as inhibition of cell migration after 7 hrs by laser scanner cytometry based wound closure assay
Format: functional
Conditions: not given
Summary of the method: as §1

In the case of `Cc1nc(Nc2ncc(C(=O)Nc3c(C)cccc3Cl)s2)cc(N2CCN(CCO)CC2)n1.O` [DASATINIB], the inhibition is reported as “Dose-dependent effect”.
In the case of `Cc1nc(Nc2ncc(C(=O)Nc3c(C)cccc3Cl)s2)cc(N2CCN(CCOC(=O)CCCC(=O)OCCC(F)(F)C(F)(F)C(F)(F)C(F)(F)C(F)(F)C(F)(F)C(F)(F)C(F)(F)F)CC2)n1`, the inhibition is reported as “Dose-dependent effect”.

Test system: not listed separately
Assay: Selectivity index, ratio of cytotoxic IC50 for HEK293 cells to antiangiogenic activity in chicken embryo chorioallantoic membrane model
Conditions: not given

For `Cc1nc(Nc2ncc(C(=O)Nc3c(C)cccc3Cl)s2)cc(N2CCN(CCOC(=O)CCCC(=O)OCCC(F)(F)C(F)(F)C(F)(F)C(F)(F)C(F)(F)C(F)(F)C(F)(F)C(F)(F)F)CC2)n1`, the “Selectivity Index” value was 25.

Test system: Chorioallantoic membrane
Assay: Antiangiogenic activity in chicken embryo chorioallantoic membrane model assessed as inhibition of vasculature formation at 20 uM, iv dosed for 3 consecutive days by FITC-dextran fluorescence angiography
Format: functional, Gallus gallus
Conditions: not given

Point of comparison: `Cc1nc(Nc2ncc(C(=O)Nc3c(C)cccc3Cl)s2)cc(N2CCN(CCOC(=O)CCC(=O)OCCC(F)(F)C(F)(F)C(F)(F)C(F)(F)C(F)(F)C(F)(F)C(F)(F)C(F)(F)C(F)(F)C(F)(F)F)CC2)n1`, “inhibition (INH)” value 18%. Against it:
- Cc1nc(Nc2ncc(C(=O)Nc3c(C)cccc3Cl)s2)cc(N2CCN(CCO)CC2)n1.O [DASATINIB] — lower, 8%
- Cc1nc(Nc2ncc(C(=O)Nc3c(C)cccc3Cl)s2)cc(N2CCN(CCOC(=O)CCCC(=O)OCCC(F)(F)C(F)(F)C(F)(F)C(F)(F)C(F)(F)C(F)(F)C(F)(F)C(F)(F)F)CC2)n1 — higher, 45%

Test system: A2780
Assay: Cytotoxicity against human A2780 cells after 72 hrs by MTT assay
Format: functional, cell-based
Conditions: A2780, 72 h
Summary of the method: as §2

Point of comparison: `Cc1nc(Nc2ncc(C(=O)Nc3c(C)cccc3Cl)s2)cc(N2CCN(CCO)CC2)n1.O` [DASATINIB], IC50 8.7 µM. Against it:
- Cc1nc(Nc2ncc(C(=O)Nc3c(C)cccc3Cl)s2)cc(N2CCN(CCOC(=O)CCCC(=O)OCCC(F)(F)C(F)(F)C(F)(F)C(F)(F)C(F)(F)C(F)(F)F)CC2)n1 — 3.3-fold higher, 28.3 µM
- CCCCCCCCCCCCCCCCCCOC(=O)CCCC(=O)OCCN1CCN(c2cc(Nc3ncc(C(=O)Nc4c(C)cccc4Cl)s3)nc(C)n2)CC1 — 14-fold higher, 125 µM
- Cc1nc(Nc2ncc(C(=O)Nc3c(C)cccc3Cl)s2)cc(N2CCN(CCOC(=O)CCCC(=O)OCCC(F)(F)C(F)(F)C(F)(F)C(F)(F)C(F)(F)C(F)(F)C(F)(F)C(F)(F)C(F)(F)C(F)(F)F)CC2)n1 — higher, > 500 µM
- CCCCCCCCCCOC(=O)CCC(=O)OCCN1CCN(c2cc(Nc3ncc(C(=O)Nc4c(C)cccc4Cl)s3)nc(C)n2)CC1 — 2.6-fold higher, 22.5 µM
- Cc1nc(Nc2ncc(C(=O)Nc3c(C)cccc3Cl)s2)cc(N2CCN(CCOC(=O)CCC(=O)OCCC(F)(F)C(F)(F)C(F)(F)C(F)(F)C(F)(F)C(F)(F)C(F)(F)C(F)(F)F)CC2)n1 — 14-fold higher, 118 µM
- CCCCCCCCCCOC(=O)CCCC(=O)OCCN1CCN(c2cc(Nc3ncc(C(=O)Nc4c(C)cccc4Cl)s3)nc(C)n2)CC1 — 14-fold higher, 119 µM
- Cc1nc(Nc2ncc(C(=O)Nc3c(C)cccc3Cl)s2)cc(N2CCN(CCOC(=O)CCC(=O)OCCC(F)(F)C(F)(F)C(F)(F)C(F)(F)C(F)(F)C(F)(F)F)CC2)n1 — 15-fold higher, 130 µM
- CCCCCCCCOC(=O)CCCC(=O)OCCN1CCN(c2cc(Nc3ncc(C(=O)Nc4c(C)cccc4Cl)s3)nc(C)n2)CC1 — within 1.5-fold, 12 µM
- CCCCCCCCOC(=O)CCC(=O)OCCN1CCN(c2cc(Nc3ncc(C(=O)Nc4c(C)cccc4Cl)s3)nc(C)n2)CC1 — within 1.5-fold, 10.6 µM
- Cc1nc(Nc2ncc(C(=O)Nc3c(C)cccc3Cl)s2)cc(N2CCN(CCOC(=O)CCC(=O)OCCC(F)(F)C(F)(F)C(F)(F)C(F)(F)C(F)(F)C(F)(F)C(F)(F)C(F)(F)C(F)(F)C(F)(F)F)CC2)n1 — 10-fold higher, 90 µM
- CCCCCCCCCCCCOC(=O)CCC(=O)OCCN1CCN(c2cc(Nc3ncc(C(=O)Nc4c(C)cccc4Cl)s3)nc(C)n2)CC1 — 5.2-fold higher, 45 µM
- CCCCCCCCCCCCOC(=O)CCCC(=O)OCCN1CCN(c2cc(Nc3ncc(C(=O)Nc4c(C)cccc4Cl)s3)nc(C)n2)CC1 — 6.1-fold higher, 53 µM
- CCCCCCCCCCCCCCCCCCOC(=O)CCC(=O)OCCN1CCN(c2cc(Nc3ncc(C(=O)Nc4c(C)cccc4Cl)s3)nc(C)n2)CC1 — 12-fold higher, 108 µM
- Cc1nc(Nc2ncc(C(=O)Nc3c(C)cccc3Cl)s2)cc(N2CCN(CCOC(=O)CCCC(=O)OCCC(F)(F)C(F)(F)C(F)(F)C(F)(F)C(F)(F)C(F)(F)C(F)(F)C(F)(F)F)CC2)n1 — 14-fold higher, 121 µM

— ChEMBL document CHEMBL3425443, “Improved angiostatic activity of dasatinib by modulation with hydrophobic chains” (ACS Med Chem Lett, 2015)
